Measurements as given in article PMC5760267 (ChemMedChem, 2016).

Target: human immunoproteasome β5i (Homo sapiens, UniProt P20618+P28062)
Experiment: IC50 against β5i
Assay type: biochemical
Conditions: relative to the P1-β-Ala parents PKS2251 and PKS2252, respectively
Summary of the method: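 Human immunoproteasome β5i activity was read as ac-ANW-AMC hydrolysis, and constitutive β5c activity as suc-LLVY-AMC hydrolysis. IC50s were determined by a previously reported method. Apparent selectivity index = IC50β5c / IC50β5i. Data reported as mean ± SEM.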

Point of comparison: `C[C@H](NC(=O)C[C@H](CC(=O)NC(C)(C)C)NC(=O)CCc1ccccc1)C(=O)NCc1cccc2ccccc12` [PKS2278], “reduction of potency against β5i” value 58 fold. Against it:
- Cc1ccc(S(=O)(=O)N[C@H](CC(=O)N[C@@H](C)C(=O)NCc2cccc3ccccc23)CC(=O)NC(C)(C)C)cc1 [PKS2279] — lower, 2.5 fold

Same assay, conditions: β5i over β5c

Point of comparison: `Cc1cc(C(=O)N[C@@H](CC(=O)NC(C)(C)C)C(=O)N[C@@H](C)CC(=O)NCc2cccc3ccccc23)no1` [PKS2249], “SIapp: apparent selectivity index = IC50β5c / IC50β5i” value 465. Against it:
- C[C@@H](CC(=O)NCc1cccc2ccccc12)NC(=O)[C@H](CC(=O)NC(C)(C)C)NC(=O)CCc1ccccc1 [PKS2251] — higher, 1333
- Cc1ccc(S(=O)(=O)N[C@@H](CC(=O)NC(C)(C)C)C(=O)N[C@@H](C)CC(=O)NCc2cccc3ccccc23)cc1 [PKS2252] — higher, 13600
- Cc1ccc(S(=O)(=O)N[C@H](CC(=O)N[C@@H](C)C(=O)NCc2cccc3ccccc23)CC(=O)NC(C)(C)C)cc1 [PKS2279] — higher, 2521
